Test results taken from ChEMBL document CHEMBL1268887, “2-Hexadecynoic acid inhibits plasmodial FAS-II enzymes and arrests erythrocytic and liver stage Plasmodium infections” (Bioorg Med Chem, 2010).
Converted amounts (≈) assume the structure as drawn.

Assays:
Plasmodium yoelii [1] = experiment: Antimalarial activity against liver stages of Plasmodium yoelii expressing GFP infected in human HepG2:CD81 cells after 43 hrs by flow cytometry; format: functional, organism-based
Outline: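 HepG2:CD81 cells seeded on attachment matrix in DMEM/F12 with FBS, infected next day with 50,000 PyGFP sporozoites dissected from mosquitoes 14 days post blood meal. Compound added 2 h later from 10 mM DMSO stocks, tested at 10 to 100 μM, medium changed at 24 h, grown a further 43 h at 37 °C. GFP-positive cells counted by flow cytometry with 7-AAD; atovaquone as positive control.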

Plasmodium yoelii [2] = experiment: Antimalarial activity against liver stages of Plasmodium yoelii expressing GFP infected in human HepG2:CD81 cells after 43 hrs by immunofluorescence analysis; format: functional, organism-based
Outline: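 P. yoelii sporozoite-infected subconfluent HepG2:CD81 cells were kept at 37 °C in 5% CO2 and exposed to compound at up to 25 μg/ml in complete medium. After 43 h they were formalin-fixed and stained with anti-Plasmodium HSP70 mouse mAb plus rabbit anti-UIS4 or anti-FabI. About 20–25 parasites per treatment were sized at 20X against DMSO controls. The normalized reduction was used for IC50 estimation.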

[3] = molecular target: T1, 3-oxoacyl-acyl-carrier protein reductase (Plasmodium falciparum, UniProt Q965D6); experiment: Inhibition of Plasmodium falciparum FabG by spectrophotometric analysis
T1 sequence (Q965D6 whole entry): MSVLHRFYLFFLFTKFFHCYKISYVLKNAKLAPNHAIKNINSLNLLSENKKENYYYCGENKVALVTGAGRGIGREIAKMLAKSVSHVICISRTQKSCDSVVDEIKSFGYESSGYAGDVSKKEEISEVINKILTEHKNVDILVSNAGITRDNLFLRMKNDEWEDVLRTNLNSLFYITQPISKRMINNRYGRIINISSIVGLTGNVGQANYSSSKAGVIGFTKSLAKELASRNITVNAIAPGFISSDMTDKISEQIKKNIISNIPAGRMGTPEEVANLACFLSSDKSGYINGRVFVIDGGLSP
Outline: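 Recombinant PfFabG assayed in 20 mM HEPES pH 7.4, 150 mM NaCl, with NADPH cofactor and acetoacetyl-CoA substrate; DMSO at most 1% final. IC50 came from plotted dose-response curves.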

[4] = system: Trypanosoma brucei rhodesiense; experiment: Trypanocidal activity against bloodstream form of Trypanosoma brucei rhodesiense STIB 900 after 72 hrs; format: functional, organism-based; conditions: STIB 900, 72 h
Fatty acid synthase = molecular target: T2, Fatty acid synthase (Plasmodium falciparum, UniProt Q965D7); experiment: Inhibition of Plasmodium falciparum FabZ by spectrophotometric analysis
T2 sequence (Q965D7 whole entry): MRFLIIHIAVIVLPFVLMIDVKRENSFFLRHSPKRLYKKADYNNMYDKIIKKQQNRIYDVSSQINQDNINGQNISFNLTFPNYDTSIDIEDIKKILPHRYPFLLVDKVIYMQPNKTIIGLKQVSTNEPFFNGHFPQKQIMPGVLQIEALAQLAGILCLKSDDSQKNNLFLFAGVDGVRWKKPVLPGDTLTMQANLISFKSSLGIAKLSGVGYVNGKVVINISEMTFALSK
Outline: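 Recombinant PfFabZ (0.5 μg) with 25 μM crotonoyl-CoA in 20 mM HEPES pH 7.4, 150 mM NaCl; DMSO at most 1% final. Read at 263 nm for 2 min, with epigallocatechin gallate as reference. IC50 came from plotted dose-response curves.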

Trypanosoma cruzi = experiment: Trypanocidal activity against intracellular amastigotes of Trypanosoma cruzi Tulahuen C2C4 expressing LacZ gene infected in rat L6 cells after 96 hrs; format: functional, organism-based; conditions: Tulahuen C2C4, L6, 96 h
L6 = experiment: Cytotoxicity against rat L6 cells after 72 hrs by microplate fluorometric analysis; format: cell-based; conditions: L6, 72 h
Leishmania donovani = experiment: Leishmanicidal activity against axenic amastigotes of Leishmania donovani MHOM/ET/67/L82 after 72 hrs; format: functional, organism-based; conditions: MHOM/ET/67/L82, 72 h
Plasmodium falciparum [5] = experiment: Antimalarial activity against erythrocytic stages of chloroquine and pyrimethamine-resistant Plasmodium falciparum K1 assessed as [3H]hypoxanthine incorporation after 48 hrs by liquid scintillation counting; format: functional, organism-based
Outline: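 K1 parasites in RPMI 1640 with 5% Albumax, no hypoxanthine, given serial dilutions; 48 h at 37 °C under reduced oxygen, then 0.5 μCi [3H]-hypoxanthine added for a further 24 h. Harvested on glass-fibre filters and counted. Counts per well expressed as percentage of untreated controls; IC50 read from plotted dose-response curves. Chloroquine as standard.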

[6] = molecular target: T3, Enoyl-acyl-carrier protein reductase (Plasmodium falciparum, UniProt Q965D5); experiment: Inhibition of Plasmodium falciparum FabI by spectrophotometric analysis
T3 sequence (Q965D5 whole entry): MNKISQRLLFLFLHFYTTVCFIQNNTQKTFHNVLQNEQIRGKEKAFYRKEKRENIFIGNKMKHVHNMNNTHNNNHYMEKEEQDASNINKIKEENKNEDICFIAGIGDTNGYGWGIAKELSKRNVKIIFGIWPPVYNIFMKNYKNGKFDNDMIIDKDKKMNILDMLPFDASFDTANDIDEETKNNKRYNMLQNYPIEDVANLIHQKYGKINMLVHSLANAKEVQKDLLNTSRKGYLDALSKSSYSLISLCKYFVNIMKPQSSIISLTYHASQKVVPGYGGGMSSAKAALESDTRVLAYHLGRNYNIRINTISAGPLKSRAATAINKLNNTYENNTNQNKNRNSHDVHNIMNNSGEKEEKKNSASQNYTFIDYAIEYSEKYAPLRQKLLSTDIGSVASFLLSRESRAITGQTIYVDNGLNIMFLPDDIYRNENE

Plasmodium falciparum [7] = experiment: Selectivity ratio of IC50 for Plasmodium falciparum FabG to IC50 for Plasmodium falciparum FabI
Plasmodium falciparum [8] = experiment: Selectivity ratio of IC50 for Plasmodium falciparum FabG to IC50 for Plasmodium falciparum FabZ

Row | SMILES | IC50 (Plasmodium yoelii [1]) [mg/L] | IC50 (Plasmodium yoelii [2]) [mg/L] | IC50 [3] [µM] | IC50 [4] [mg/L] | IC50 (Fatty acid synthase) [µM] | IC50 (Trypanosoma cruzi) [mg/L] | IC50 (L6) [mg/L] | IC50 (Leishmania donovani) [mg/L] | IC50 (Plasmodium falciparum [5]) [mg/L] | IC50 [6] [µM] | Ratio IC50 (Plasmodium falciparum [7]) | Ratio IC50 (Plasmodium falciparum [8])
1 | O=C1C(O)=C([C@H]2CC[C@H](c3ccc(Cl)cc3)CC2)C(=O)c2ccccc21 [ATOVAQUONE] | 0.0025 (≈ 0.00681 µM) | 0.00037 (≈ 0.00101 µM) | – | – | – | – | – | – | – | – | – | –
2 | CCCCCCCCCCCCCCCC(=O)O [PALMITIC ACID] | > 25 | > 25 | > 390 | 30.4 (≈ 119 µM) | > 390 | > 30 | 52.7 (≈ 206 µM) | 14.5 (≈ 56.5 µM) | 3.8 (≈ 14.8 µM) | > 390 | – | –
3 | COc1cc([C@@H]2c3cc4c(cc3[C@H](O)[C@H]3COC(=O)[C@H]23)OCO4)cc(OC)c1OC [PODOFILOX] | – | – | – | – | – | – | 0.004 (≈ 0.00965 µM) | – | – | – | – | –
4 | CCCCCCCCCC#CCCCCC(=O)O | > 25 | > 25 | > 396 | 31.7 (≈ 126 µM) | 47.5 | > 30 | 30.3 (≈ 120 µM) | 9.8 (≈ 38.8 µM) | 22.5 (≈ 89.1 µM) | 14.3 | 10 | 50
5 | CCCCCCCCCCC#CCCCC(=O)O | > 25 | > 25 | > 396 | 25.5 (≈ 101 µM) | 55.5 | > 30 | > 90 | 13.4 (≈ 53.1 µM) | 6.6 (≈ 26.1 µM) | 12.3 | 10 | 50
6 | O=C(O[C@@H]1Cc2c(O)cc(O)cc2O[C@@H]1c1cc(O)c(O)c(O)c1)c1cc(O)c(O)c(O)c1 [EPIGALOCATECHIN GALLATE] | – | – | – | – | 0.0654 | – | – | – | – | – | – | –
7 | O=C(Cn1ccnc1[N+](=O)[O-])NCc1ccccc1 [BENZNIDAZOLE] | – | – | – | – | – | 0.489 (≈ 1.88 µM) | – | – | – | – | – | –
8 | CCCCCCC#CCCCCCCCC(=O)O | > 25 | > 25 | > 396 | 3.7 (≈ 14.7 µM) | 49.5 | > 30 | 80.8 (≈ 320 µM) | 4.1 (≈ 16.2 µM) | – | 11.1 | 10 | 50
9 | CCCCCCCCCCCCCCCCOP(=O)([O-])OCC[N+](C)(C)C [MILTEFOSINE] | – | – | – | – | – | – | – | 0.26 (≈ 0.638 µM) | – | – | – | –
